# Experimental data reported in ChEMBL document CHEMBL3862007, “Synthesis and antimicrobial activity of small cationic amphipathic aminobenzamide marine natural product mimics and evaluation of relevance against clinical isolates including ESBL-CARBA producing multi-resistant bacteria” (Bioorg Med Chem, 2016).
# Assays:
# Staphylococcus aureus [1] = experiment: Antibacterial activity against Staphylococcus aureus ATCC 9144 after 48 hrs by microdilution method; assay type: functional; settings: ATCC 9144, 48 h
# [2] = Antibacterial activity against methicillin-resistant Staphylococcus epidermidis RP62A CCUG 31568 (ATCC 35984) after 48 hrs by microdilution method; assay type: functional
# In short: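 Broth microdilution MIC against the reference-strain panel. Compounds were supplied as HCl salts for aqueous solubility in the test medium. Precipitation in the test buffer is flagged at higher concentrations.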
# Bacillus subtilis = experiment: Antibacterial activity against Bacillus subtilis 168 ATCC 23857 after 48 hrs by microdilution method; assay type: functional; settings: subsp. subtilis str. 168 ATCC 23857, 48 h
# [3] = system: Corynebacterium glutamicum; experiment: Antibacterial activity against Corynebacterium glutamicum ATCC 13032 after 48 hrs by microdilution method; assay type: functional; settings: ATCC 13032, 48 h
# Escherichia coli [4] = experiment: Antibacterial activity against Escherichia coli ATCC 25922 after 48 hrs by microdilution method; assay type: functional; settings: ATCC 25922, 48 h
# Pseudomonas aeruginosa [5] = experiment: Antibacterial activity against Pseudomonas aeruginosa PAO1 DSM 19880 (ATCC 15692) after 48 hrs by microdilution method; assay type: functional
# [6] = Hemolytic activity in human RBC after 1 hr; assay type: ADME, cell-based; settings: Erythrocyte
# [7] = Selectivity index, ratio of hemolytic EC50 for human RBC to MIC for Staphylococcus aureus ATCC 9144
# [8] = Hemolytic activity in human RBC at 64 ug/ml after 1 hr relative to control; assay type: ADME, cell-based, Erythrocyte; settings: red blood cells (RBC), read-out: Activity
# [9] = Aqueous solubility of the compound; assay type: physicochemical; settings: buffer
# Staphylococcus aureus [10] = experiment: Antibacterial activity against Staphylococcus aureus clinical isolate after 24 hrs by microdilution method; assay type: functional
# Enterococcus sp. = experiment: Antibacterial activity against Enterococcus sp. clinical isolate after 24 hrs by microdilution method; assay type: functional
# Escherichia coli [11] = experiment: Antibacterial activity against Escherichia coli clinical isolate after 24 hrs by microdilution method; assay type: functional
# Pseudomonas aeruginosa [12] = experiment: Antibacterial activity against Pseudomonas aeruginosa clinical isolate after 24 hrs by microdilution method; assay type: functional
# Klebsiella pneumoniae [13] = experiment: Antibacterial activity against Klebsiella pneumoniae clinical isolate after 24 hrs by microdilution method; assay type: functional
# Staphylococcus aureus [14] = experiment: Antibacterial activity against methicillin resistant Staphylococcus aureus N315 after 24 hrs by microdilution method; assay type: functional; settings: N315, 24 h
# Staphylococcus aureus [15] = experiment: Antibacterial activity against methicillin resistant Staphylococcus aureus NCTC 10442 after 24 hrs by microdilution method; assay type: functional; settings: NCTC 10442, 24 h
# Staphylococcus aureus [16] = experiment: Antibacterial activity against methicillin resistant Staphylococcus aureus clinical isolate 85/2082 after 24 hrs by microdilution method; assay type: functional; settings: isolate 85/2082, 24 h
# Staphylococcus aureus [17] = experiment: Antibacterial activity against methicillin resistant Staphylococcus aureus clinical isolate WIS after 24 hrs by microdilution method; assay type: functional
# Staphylococcus aureus [18] = experiment: Antibacterial activity against methicillin resistant Staphylococcus aureus IHT 99040 after 24 hrs by microdilution method; assay type: functional; settings: IHT 99040, 24 h
# Enterococcus faecium [19] = experiment: Antibacterial activity against vancomycin-resistant Enterococcus faecium 50673722 after 24 hrs by microdilution method; assay type: functional; settings: Enterococcus faecium, 50673722, 24 h
# Enterococcus faecium [20] = experiment: Antibacterial activity against vancomycin-resistant Enterococcus faecium 50901530 after 24 hrs by microdilution method; assay type: functional; settings: Enterococcus faecium, 50901530, 24 h
# Enterococcus faecium [21] = experiment: Antibacterial activity against vancomycin-resistant Enterococcus faecium K36-18 after 24 hrs by microdilution method; assay type: functional; settings: K36-18, 24 h
# Enterococcus faecium [22] = experiment: Antibacterial activity against vancomycin-resistant Enterococcus faecium 50758899 after 24 hrs by microdilution method; assay type: functional; settings: Enterococcus faecium, 50758899, 24 h
# Enterococcus faecium [23] = experiment: Antibacterial activity against vancomycin-resistant Enterococcus faecium TUH50-22 after 24 hrs by microdilution method; assay type: functional; settings: TUH50-22, 24 h
# Escherichia coli [24] = experiment: Antibacterial activity against multi-drug resistant/OXA-48 producing Escherichia coli 50579417 after 24 hrs by microdilution method; assay type: functional; settings: Escherichia coli, 50579417, 24 h
# Escherichia coli [25] = experiment: Antibacterial activity against multi-drug resistant/VIM-29 producing Escherichia coli 50639799 after 24 hrs by microdilution method; assay type: functional; settings: Escherichia coli, 50639799, 24 h
# Escherichia coli [26] = experiment: Antibacterial activity against multi-drug resistant/NDM-1 producing Escherichia coli 50676002 after 24 hrs by microdilution method; assay type: functional; settings: Escherichia coli, 50676002, 24 h
# Escherichia coli [27] = experiment: Antibacterial activity against multi-drug resistant/NDM-1 producing Escherichia coli 50739822 after 24 hrs by microdilution method; assay type: functional; settings: Escherichia coli, 50739822, 24 h
# Escherichia coli [28] = experiment: Antibacterial activity against multi-drug resistant/IMP-26 producing Escherichia coli 50857972 after 24 hrs by microdilution method; assay type: functional; settings: Escherichia coli, 50857972, 24 h
# Pseudomonas aeruginosa [29] = experiment: Antibacterial activity against multi-drug resistant/VIM-2 producing Pseudomonas aeruginosa K34-7 after 24 hrs by microdilution method; assay type: functional; settings: K34-7, 24 h
# Pseudomonas aeruginosa [30] = experiment: Antibacterial activity against multi-drug resistant/VIM-4 producing Pseudomonas aeruginosa K34-73 after 24 hrs by microdilution method; assay type: functional; settings: K34-73, 24 h
# Pseudomonas aeruginosa [31] = experiment: Antibacterial activity against multi-drug resistant/IMP-14 producing Pseudomonas aeruginosa K44-24 after 24 hrs by microdilution method; assay type: functional; settings: K44-24, 24 h
# Pseudomonas aeruginosa [32] = experiment: Antibacterial activity against multi-drug resistant/NDM1 producing Pseudomonas aeruginosa 50692172 after 24 hrs by microdilution method; assay type: functional; settings: Pseudomonas aeruginosa, 50692172, 24 h
# Pseudomonas aeruginosa [33] = experiment: Antibacterial activity against multi-drug resistant/VIM producing Pseudomonas aeruginosa 50692520 after 24 hrs by microdilution method; assay type: functional; settings: Pseudomonas aeruginosa, 50692520, 24 h
# Klebsiella pneumoniae [34] = experiment: Antibacterial activity against multi-drug resistant/KPC-2 producing Klebsiella pneumoniae K47-25 after 24 hrs by microdilution method; assay type: functional; settings: K47-25, 24 h
# Klebsiella pneumoniae [35] = experiment: Antibacterial activity against multi-drug resistant/NDM1 producing Klebsiella pneumoniae K66-45 after 24 hrs by microdilution method; assay type: functional; settings: K66-45, 24 h
# Klebsiella pneumoniae [36] = experiment: Antibacterial activity against multi-drug resistant/NDM1/OXA-181 producing Klebsiella pneumoniae 50531633 after 24 hrs by microdilution method; assay type: functional; settings: Klebsiella pneumoniae, 50531633, 24 h
# Klebsiella pneumoniae [37] = experiment: Antibacterial activity against multi-drug resistant/OXA-245 producing Klebsiella pneumoniae 50625602 after 24 hrs by microdilution method; assay type: functional; settings: Klebsiella pneumoniae, 50625602, 24 h
# Klebsiella pneumoniae [38] = experiment: Antibacterial activity against multi-drug resistant/VIM1 producing Klebsiella pneumoniae 50667959 after 24 hrs by microdilution method; assay type: functional; settings: Klebsiella pneumoniae, 50667959, 24 h
# Acinetobacter baumannii [39] = experiment: Antibacterial activity against multi-drug resistant/OXA-58 producing Acinetobacter baumannii K12-21 after 24 hrs by microdilution method; assay type: functional; settings: K12-21, 24 h
# Acinetobacter baumannii [40] = experiment: Antibacterial activity against multi-drug resistant/OXA-23 producing Acinetobacter baumannii K44-35 after 24 hrs by microdilution method; assay type: functional; settings: K44-35, 24 h
# Acinetobacter baumannii [41] = experiment: Antibacterial activity against multi-drug resistant/OXA-23 producing Acinetobacter baumannii K47-42 after 24 hrs by microdilution method; assay type: functional; settings: K47-42, 24 h
# Acinetobacter baumannii [42] = experiment: Antibacterial activity against multi-drug resistant/OXA-24 producing Acinetobacter baumannii K55-13 after 24 hrs by microdilution method; assay type: functional; settings: K55-13, 24 h
# Acinetobacter baumannii [43] = experiment: Antibacterial activity against multi-drug resistant/OXA-23 producing Acinetobacter baumannii K63-58 after 24 hrs by microdilution method; assay type: functional; settings: K63-58, 24 h
compound,measurement,setting,value
CC(C)(C)c1cc(C(=O)Nc2ccc(CC(=O)NCCNC(=N)N)cc2)cc(C(C)(C)C)c1.Cl,MIC,Staphylococcus aureus [1],4 mg/L
same,MIC,[2],4 mg/L
same,MIC,Bacillus subtilis,4 mg/L
same,MIC,[3],2 mg/L
same,MIC,Escherichia coli [4],16 mg/L
same,MIC,Pseudomonas aeruginosa [5],16 mg/L
same,EC50,[6],> 64 mg/L
same,Selectivity Index,[7],> 16
same,"hemolysis at 1 h, 64 ug/ml",[8],35%
same,solubility,[9],Insoluble
CC(C)(C)c1cc(C(=O)Nc2cccc(C(=O)NCCNC(=N)N)c2)cc(C(C)(C)C)c1.Cl,MIC,Staphylococcus aureus [1],4 mg/L
same,MIC,[2],4 mg/L
same,MIC,Bacillus subtilis,4 mg/L
same,MIC,[3],2 mg/L
same,MIC,Escherichia coli [4],8 mg/L
same,MIC,Pseudomonas aeruginosa [5],8 mg/L
same,EC50,[6],37 mg/L
same,Selectivity Index,[7],9.3
same,MIC,Staphylococcus aureus [10],4 mg/L
same,MIC90,Staphylococcus aureus [10],4 mg/L
same,MIC,Enterococcus sp.,16 mg/L
same,MIC90,Enterococcus sp.,8 mg/L
same,MIC,Escherichia coli [11],16 mg/L
same,MIC90,Escherichia coli [11],16 mg/L
same,MIC,Pseudomonas aeruginosa [12],8 mg/L
same,MIC90,Pseudomonas aeruginosa [12],16 mg/L
same,MIC,Klebsiella pneumoniae [13],16 mg/L
same,MIC90,Klebsiella pneumoniae [13],16 mg/L
same,MIC,Staphylococcus aureus [14],8 mg/L
same,MIC,Staphylococcus aureus [15],8 mg/L
same,MIC,Staphylococcus aureus [16],8 mg/L
same,MIC,Staphylococcus aureus [17],8 mg/L
same,MIC,Staphylococcus aureus [18],> 8 mg/L
same,MIC,Enterococcus faecium [19],8 mg/L
same,MIC,Enterococcus faecium [20],8 mg/L
same,MIC,Enterococcus faecium [21],8 mg/L
same,MIC,Enterococcus faecium [22],8 mg/L
same,MIC,Enterococcus faecium [23],8 mg/L
same,MIC,Escherichia coli [24],32 mg/L
same,MIC,Escherichia coli [25],16 mg/L
same,MIC,Escherichia coli [26],16 mg/L
same,MIC,Escherichia coli [27],32 mg/L
same,MIC,Escherichia coli [28],16 mg/L
same,MIC,Pseudomonas aeruginosa [29],16 mg/L
same,MIC,Pseudomonas aeruginosa [30],> 32 mg/L
same,MIC,Pseudomonas aeruginosa [31],16 mg/L
same,MIC,Pseudomonas aeruginosa [32],16 mg/L
same,MIC,Pseudomonas aeruginosa [33],16 mg/L
same,MIC,Klebsiella pneumoniae [34],> 32 mg/L
same,MIC,Klebsiella pneumoniae [35],16 mg/L
same,MIC,Klebsiella pneumoniae [36],16 mg/L
same,MIC,Klebsiella pneumoniae [37],16 mg/L
same,MIC,Klebsiella pneumoniae [38],16 mg/L
same,MIC,Acinetobacter baumannii [39],32 mg/L
same,MIC,Acinetobacter baumannii [40],32 mg/L
same,MIC,Acinetobacter baumannii [41],32 mg/L
same,MIC,Acinetobacter baumannii [42],> 32 mg/L
same,MIC,Acinetobacter baumannii [43],32 mg/L
CC(C)(C)c1cc(C(=O)Nc2ccccc2C(=O)NCCNC(=N)N)cc(C(C)(C)C)c1.Cl,MIC,Staphylococcus aureus [1],1 mg/L
same,MIC,[2],2 mg/L
same,MIC,Bacillus subtilis,1 mg/L
same,MIC,[3],0.5 mg/L
same,MIC,Escherichia coli [4],8 mg/L
same,MIC,Pseudomonas aeruginosa [5],16 mg/L
same,EC50,[6],37 mg/L
same,Selectivity Index,[7],37
same,MIC,Staphylococcus aureus [10],2 mg/L
same,MIC90,Staphylococcus aureus [10],2 mg/L
same,MIC,Enterococcus sp.,8 mg/L
same,MIC90,Enterococcus sp.,4 mg/L
same,MIC,Escherichia coli [11],8 mg/L
same,MIC90,Escherichia coli [11],8 mg/L
same,MIC,Pseudomonas aeruginosa [12],16 mg/L
same,MIC90,Pseudomonas aeruginosa [12],32 mg/L
same,MIC,Klebsiella pneumoniae [13],16 mg/L
same,MIC90,Klebsiella pneumoniae [13],16 mg/L
same,MIC,Staphylococcus aureus [14],4 mg/L
same,MIC,Staphylococcus aureus [15],4 mg/L
same,MIC,Staphylococcus aureus [16],4 mg/L
same,MIC,Staphylococcus aureus [17],4 mg/L
same,MIC,Staphylococcus aureus [18],> 4 mg/L
same,MIC,Enterococcus faecium [19],8 mg/L
same,MIC,Enterococcus faecium [20],4 mg/L
same,MIC,Enterococcus faecium [21],8 mg/L
same,MIC,Enterococcus faecium [22],8 mg/L
same,MIC,Enterococcus faecium [23],4 mg/L
same,MIC,Escherichia coli [24],32 mg/L
same,MIC,Escherichia coli [25],16 mg/L
same,MIC,Escherichia coli [26],> 32 mg/L
same,MIC,Escherichia coli [27],32 mg/L
same,MIC,Escherichia coli [28],16 mg/L
same,MIC,Pseudomonas aeruginosa [29],> 32 mg/L
same,MIC,Pseudomonas aeruginosa [30],> 32 mg/L
same,MIC,Pseudomonas aeruginosa [31],> 32 mg/L
same,MIC,Pseudomonas aeruginosa [32],32 mg/L
same,MIC,Pseudomonas aeruginosa [33],32 mg/L
same,MIC,Klebsiella pneumoniae [34],32 mg/L
same,MIC,Klebsiella pneumoniae [35],32 mg/L
same,MIC,Klebsiella pneumoniae [36],16 mg/L
same,MIC,Klebsiella pneumoniae [37],16 mg/L
same,MIC,Klebsiella pneumoniae [38],32 mg/L
same,MIC,Acinetobacter baumannii [39],32 mg/L
same,MIC,Acinetobacter baumannii [40],16 mg/L
same,MIC,Acinetobacter baumannii [41],16 mg/L
same,MIC,Acinetobacter baumannii [42],32 mg/L
same,MIC,Acinetobacter baumannii [43],32 mg/L
